Test results taken from ChEMBL document CHEMBL3272018, “Synthesis of aziridinylallylaminophosphine oxides and sulfides as potential adjuvant cancer chemotherapeutic agents” (J Med Chem, 1976).
Active and inactive are the calls of the source. The rule behind the calls is not given here.

Columns and labels:
W256 [1] = experiment: Antitumor activity against rat Walker 256 cells intramuscularly allografted in rat assessed as tumor growth inhibition at 1.56 mg/kg, qd administered for 5 days relative to control; format: functional; conditions: W256, im, 120 h, route intramuscular, read-out: TGI
Procedure, shortened: (§1)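 Dosed once daily for 5 days. Response is tumor progression in treated (T) versus untreated control (C) animals, expressed as T/C percentage. Host weight change is reported as the average net weight change of the test group minus that of the controls, in grams.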

W256 [2] = experiment: Antitumor activity against rat Walker 256 cells intramuscularly allografted in rat assessed as tumor growth inhibition at 3.12 mg/kg, qd administered for 5 days relative to control; format: functional; conditions: W256, im, 120 h, route intramuscular, read-out: TGI
Procedure, shortened: (§2)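 Walker 256 carcinoma grown as a solid tumour in rats, with one injection daily for 5 days. Response is given as T/C %, the treated-group measure over the untreated-control tumour measure; a smaller value means more activity. Host toxicity is the mean net weight change of treated minus control animals, in grams.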

W256 [3] = experiment: Antitumor activity against rat Walker 256 cells intramuscularly allografted in rat assessed as tumor growth inhibition; format: functional; conditions: W256, im; procedure, shortened: as §1
Rattus norvegicus [4] = experiment: Toxicity in rat allografted with rat Walker 256 cells intramuscularly assessed as change in body weight at 0.78 mg/kg, qd administered for 5 days; format: organism-based; design: dose 0.78 mg/kg, route intramuscular; conditions: in vivo, im, 120 h
Procedure, shortened: (§3)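 Walker 256 carcinoma solid-tumour system in rats (parent line, or the line resistant to cytoxan). Dosing was one injection per day for 5 days. Toxicity was taken as the average net body-weight change of the treated group minus the average net weight change of the untreated tumour-bearing controls, in grams.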

W256 [5] = experiment: Antitumor activity against rat Walker 256 cells intramuscularly allografted in rat assessed as survival rate at 6.25 mg/kg, qd administered for 5 days; format: functional, organism-based; design: dose 6.25 mg/kg
Procedure, shortened: (§4)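 Rats bearing Walker 256 carcinoma as a solid tumor; lines 1-8 use a cytoxan-resistant Walker 256 subline. Dosed once daily for 5 days. Treated (T) and untreated control (C) groups are compared, and the response is given as T/C percentage, reflecting increase in survival time. Host weight change is the average weight change of the test group minus that of the controls, in grams.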

W256 [6] = experiment: Antitumor activity against rat Walker 256 cells intramuscularly allografted in rat assessed as tumor growth inhibition at 6.25 mg/kg, qd administered for 5 days relative to control; format: functional; conditions: W256, im, 120 h, route intramuscular, read-out: TGI; procedure, shortened: as §2
[7] = Toxicity in rat allografted with rat Walker 256 cells intramuscularly; format: organism-based
Rattus norvegicus [8] = experiment: Toxicity in rat allografted with rat Walker 256 cells intramuscularly assessed as change in body weight at 3.12 mg/kg, qd administered for 5 days; format: organism-based; design: dose 3.12 mg/kg, route intramuscular; conditions: in vivo, im, 120 h; procedure, shortened: as §3
W256 [9] = experiment: Antitumor activity against rat Walker 256 cells intramuscularly allografted in rat assessed as survival rate at 0.47 mg/kg, qd administered for 5 days; format: functional, organism-based; design: dose 0.47 mg/kg; procedure, shortened: as §4
W256 [10] = experiment: Antitumor activity against rat Walker 256 cells intramuscularly allografted in rat assessed as tumor growth inhibition at 0.78 mg/kg, qd administered for 5 days relative to control; format: functional; conditions: W256, im, 120 h, route intramuscular, read-out: TGI; procedure, shortened: as §1
W256 [11] = experiment: Antitumor activity against rat Walker 256 cells intramuscularly allografted in rat assessed as tumor incidence at 12 mg/kg administered as single dose; format: functional, organism-based; design: dose 12 mg/kg
Procedure, shortened: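 Walker 256 solid tumour in rats, given one injection at 12.0 mg/kg. Tumours and toxic deaths were recorded at sacrifice.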

W256 [12] = experiment: Antitumor activity against rat Walker 256 cells intramuscularly allografted in rat assessed as survival rate at 1.56 mg/kg, qd administered for 5 days; format: functional, organism-based; design: dose 1.56 mg/kg; procedure, shortened: as §4
Rattus norvegicus [13] = experiment: Toxicity in rat allografted with rat Walker 256 cells intramuscularly assessed as change in body weight at 0.47 mg/kg, qd administered for 5 days; format: organism-based; design: dose 0.47 mg/kg, route intramuscular; conditions: in vivo, im, 120 h; procedure, shortened: as §3
W256 [14] = experiment: Antitumor activity against rat Walker 256 cells intramuscularly allografted in rat assessed as tumor growth inhibition at 0.47 mg/kg, qd administered for 5 days relative to control; format: functional; conditions: W256, im, 120 h, route intramuscular, read-out: TGI; procedure, shortened: as §1
Rattus norvegicus [15] = experiment: Toxicity in rat allografted with rat Walker 256 cells intramuscularly assessed as change in body weight at 6.25 mg/kg, qd administered for 5 days; format: organism-based; design: dose 6.25 mg/kg, route intramuscular; conditions: in vivo, im, 120 h; procedure, shortened: as §3
W256 [16] = experiment: Antitumor activity against rat Walker 256 cells intramuscularly allografted in rat assessed as survival rate at 3.12 mg/kg, qd administered for 5 days; format: functional, organism-based; design: dose 3.12 mg/kg; procedure, shortened: as §4
Rattus norvegicus [17] = experiment: Toxicity in rat allografted with rat Walker 256 cells intramuscularly assessed as change in body weight at 0.23 mg/kg, qd administered for 5 days; format: organism-based; design: dose 0.23 mg/kg, route intramuscular; conditions: in vivo, im, 120 h; procedure, shortened: as §3
W256 [18] = experiment: Antitumor activity against rat Walker 256 cells intramuscularly allografted in rat assessed as tumor growth inhibition at 0.23 mg/kg, qd administered for 5 days relative to control; format: functional; conditions: W256, im, 120 h, route intramuscular, read-out: TGI; procedure, shortened: as §1
W256 [19] = experiment: Antitumor activity against rat Walker 256 cells intramuscularly allografted in rat assessed as survival rate at 0.23 mg/kg, qd administered for 5 days; format: functional, organism-based; design: dose 0.23 mg/kg; procedure, shortened: as §4
Rattus norvegicus [20] = experiment: Toxicity in rat allografted with rat Walker 256 cells intramuscularly assessed as mortality at 12 mg/kg administered as single dose; format: organism-based; design: dose 12 mg/kg, route intramuscular; conditions: in vivo, im
Procedure, shortened: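 Walker 256 solid-tumour system in rats. A single dose level of 12.0 mg/kg was given as one injection. Toxic deaths were recorded, and tumour presence was checked when the animals were sacrificed.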

Rattus norvegicus [21] = experiment: Toxicity in rat allografted with rat Walker 256 cells intramuscularly assessed as change in body weight at 1.56 mg/kg, qd administered for 5 days; format: organism-based; design: dose 1.56 mg/kg, route intramuscular; conditions: in vivo, im, 120 h; procedure, shortened: as §3
W256 [22] = experiment: Antitumor activity against rat Walker 256 cells intramuscularly allografted in rat assessed as survival rate at 0.78 mg/kg, qd administered for 5 days; format: functional, organism-based; design: dose 0.78 mg/kg; procedure, shortened: as §4
[23] = Therapeutic index, ratio of LD50 for rat allografted with rat Walker 256 cells to ED10 for antitumor activity against rat Walker 256 cells intramuscularly allografted in rat; format: cell-based; conditions: read-out: TI
Procedure, shortened: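 Therapeutic index is LD50/ED10 in the Walker 256 solid tumour system. ED10 is the dose giving a 10% tumour weight reduction, with values extrapolated from dose-response data.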

Musca domestica [24] = experiment: Toxicity in male house fly assessed as sterility; format: organism-based; conditions: in vivo
Musca domestica [25] = experiment: Toxicity in mixed sex house flies assessed as sterility at 1% administered in sugar relative to control; format: organism-based; conditions: in vivo, po

Structure (SMILES): C=CCN(CC=C)P(=O)(N(CC=C)CC=C)N1CC1C (stereo not given)
- inhibition in vivo at 1.56 mg/kg (W256 [1]): 2%
- inhibition in vivo at 3.12 mg/kg (W256 [2]): 1%
- ED10 (W256 [3]): 0.62 mg/kg
- Activity (Rattus norvegicus [4]): -8 g
- Activity (W256 [5]): Active
- inhibition in vivo at 6.25 mg/kg (W256 [6]): 3%
- LD50 [7]: 75 mg/kg
- Activity (Rattus norvegicus [8]): -15 g
- Activity (W256 [9]): Active
- inhibition in vivo at 0.78 mg/kg (W256 [10]): 4%
- Activity (W256 [11]): Active
- Activity (W256 [12]): Active
- Activity (Rattus norvegicus [13]): -15 g
- inhibition in vivo at 0.47 mg/kg (W256 [14]): 2%
- Activity (Rattus norvegicus [15]): -28 g
- Activity (W256 [16]): Active
- Activity (Rattus norvegicus [17]): -3 g
- inhibition in vivo at 0.23 mg/kg (W256 [18]): 33%
- Activity (W256 [19]): Active
- Activity (Rattus norvegicus [20]): Non-toxic
- Activity (Rattus norvegicus [21]): -22 g
- Activity (W256 [22]): Active
- selectivity ratio [23]: 125

Structure (SMILES): C=CCN(C1=CCCCC1)P(=O)(N1CC1C)N1CC1C (stereo not given)
- Activity (Musca domestica [24]): Non-toxic
- Activity (Musca domestica [25]): 82%
